PTEN del growth: growth suppression of PTEN-null HCT116, primary screen, cell-based, CellTiter-Glo. HCT116 PTEN-null viability, 60 h; hits give low values. viability, % at 10 µM. hit rate 1.2% among 140,000;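 active = viability at or below a set limit, 4 SD under the median of all tested compounds, cut at about 3.7% in these data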;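 also: PTEN knockout HCT116 line with beta catenin targeted HCT116 as companion control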
HCT116 bCat-KO: primary screen for growth suppressors in beta-catenin knockout HCT116 cells (colon tumor, human). HCT116 beta-catenin knockout viability, CellTiter-Glo, 60 h; hits give low values. viability, % at 10 µM. hit rate 1.5% among 140,000;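 active = viability at or under a set limit, the compound median less 4 SD, cut at about 6% in these data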
HUVEC inhibit: inhibitors of HUVEC proliferation, primary screen, cell-based, 384-well; CellTiter-Glo luminescence, 72 h; hits give low values; viability, % at 10 µM (by protocol); AID 648, 2007; hit rate 1.1% among 86,000;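 active = viability at or below 30%; inactive = viability above 30%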
PTK2B oligo ant: antagonists of Pyk2 self-association, primary screen, Q293 cells, FERM NanoBiT luminescence, HTS | z-score (the deposit names both 25 µM and 10 µM) | AID 1347419, 2020 | hit rate 0.83% among 99,000 | hits give low values;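 active = Z-score of -3 or lower, scaled per plate to the spread of control and sample wells; inactive = z-score above -3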;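 also: negative z-score means lost luminescence so less FERM oligomerization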
Target sequence (Q14289 whole entry, looked up): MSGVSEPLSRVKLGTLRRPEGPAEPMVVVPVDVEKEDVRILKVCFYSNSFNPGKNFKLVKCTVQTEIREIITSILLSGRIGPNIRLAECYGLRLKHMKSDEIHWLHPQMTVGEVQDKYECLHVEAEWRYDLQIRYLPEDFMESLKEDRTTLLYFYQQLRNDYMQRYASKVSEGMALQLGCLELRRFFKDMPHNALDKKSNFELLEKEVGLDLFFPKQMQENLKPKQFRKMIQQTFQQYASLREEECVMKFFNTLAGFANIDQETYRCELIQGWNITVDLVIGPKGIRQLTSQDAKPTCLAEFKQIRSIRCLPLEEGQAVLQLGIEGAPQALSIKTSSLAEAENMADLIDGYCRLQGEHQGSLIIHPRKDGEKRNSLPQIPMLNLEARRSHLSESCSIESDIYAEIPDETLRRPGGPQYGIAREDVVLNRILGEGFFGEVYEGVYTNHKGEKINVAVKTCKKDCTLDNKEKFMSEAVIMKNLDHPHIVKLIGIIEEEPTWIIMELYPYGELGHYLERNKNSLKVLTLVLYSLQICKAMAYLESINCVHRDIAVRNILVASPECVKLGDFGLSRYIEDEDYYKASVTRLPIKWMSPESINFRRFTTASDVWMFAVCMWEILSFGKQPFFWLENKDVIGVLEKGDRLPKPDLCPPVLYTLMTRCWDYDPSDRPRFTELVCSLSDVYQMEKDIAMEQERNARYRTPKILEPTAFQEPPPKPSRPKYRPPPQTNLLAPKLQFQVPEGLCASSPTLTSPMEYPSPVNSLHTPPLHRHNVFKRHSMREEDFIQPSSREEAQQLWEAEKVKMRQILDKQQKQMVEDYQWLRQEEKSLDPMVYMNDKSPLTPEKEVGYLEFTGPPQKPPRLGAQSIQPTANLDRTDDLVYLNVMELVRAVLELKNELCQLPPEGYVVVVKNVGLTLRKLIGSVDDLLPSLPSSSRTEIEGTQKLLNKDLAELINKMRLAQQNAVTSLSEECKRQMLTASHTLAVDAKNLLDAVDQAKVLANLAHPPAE
H69AR inhibit: proliferation blockers of H69AR lung cancer cells, primary screen, cell-based, human, 86K library; H69AR lung tumor viability, ATP luminescence, 72 h; hits give low values; hit rate 6% among 85,000; viability, % at 10 µM;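 active = viability at or below 40%; inactive = viability above 40%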;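 also: multidrug resistant small cell line overexpressing MRP-1 efflux transporter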
Fibroblast inh: antiproliferative effect on LL 47 fibroblasts – human, LL 47 cells, CellTiter-Glo luminescence, primary screen. LL 47 human lung fibroblast viability, ATP luminescence; hits give low values. viability, % at 10 µM. hit rate 1.1% among 85,000;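 active = viability at or below 50% in the single dose screen; inactive = viability above 50%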;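 also: compound exposure lasted 72 h before the ATP readout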
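material = human LL 47 lung fibroblast cells | dosing = compounds added from tenfold dosing solution, 0.1% DMSO final | timing = overnight cell rest, 72 h compound treatment at 37 °C | measured by = CellTiter-Glo luminescence measuring cellular ATP | evaluation = % viability versus median cells-only luminescence | control set = cell-only wells, no compound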
Hits are given with their value; – = inactive; · = no result given. This excerpt belongs to a sample that is enriched for hits.

SMILES	PTEN del growth	HCT116 bCat-KO	HUVEC inhibit	PTK2B oligo ant	H69AR inhibit	Fibroblast inh
O=C(N/N=C/c1cc(Cl)cc([N+](=O)[O-])c1O)NC12CC3CC(CC(C3)C1)C2	–	–	·	·	·	·
O=S(=O)(c1ccc(F)cc1)N1CCN(c2ccccc2)CC1	–	–	–	–	–	–
COc1cc(S(=O)(=O)N2CCN(c3ccccc3F)CC2)ccc1Cl	–	–	–	-3	–	–
O=C(c1ccc(Cl)cc1)C(Cn1cncn1)C(Sc1ccccc1)c1ccccc1 (configuration not stated)	–	5.6	·	–	·	·
Cc1cccc(OCC(=O)N/N=C/c2cc([N+](=O)[O-])ccc2N2CCOCC2)c1	–	–	·	–	·	·
O=C(c1cc2c(s1)CCCC2)N1CCN(S(=O)(=O)c2ccccc2C(F)(F)F)CC1	–	–	·	·	·	·
O=[N+]([O-])c1ccc2nc(-c3ccc(Cl)cc3)n(OCc3ccccc3)c2c1	–	–	·	-3.08	·	·
CSc1cc(-c2ccc(Cl)cc2)n(Cc2ccccc2)c(=O)c1C#N	–	–	8.8	–	5.4	27
CCOC(=O)c1[nH]c(CSc2nnc(-c3ccc(OC)cc3)o2)c(C(=O)OCC)c1C	–	–	–	–	18.1	–
CCN(CC)CCNc1c2c(c(C#N)c3nc4ccccc4n13)CCCC2	3.6	–	–	–	33	–
COC(=O)c1ccccc1NC(=O)C1CC(=O)N(c2ccc(C)cc2)C1 (configuration not stated)	–	–	–	–	34.7	–
O=C(Nc1ncccn1)c1ccc(C(F)(F)F)cc1	–	–	·	·	·	·
CC(=O)c1c(C)nc(-c2ccc3c(c2)OCO3)n1O	–	–	–	–	–	–
O=C(NC(=S)Nc1cc(-c2nc3ccccc3[nH]2)ccc1Cl)c1ccc2c(c1)OCO2	1.5	1.6	·	·	·	·
O=C(CSc1nnc(C23CC4CC(CC(C4)C2)C3)o1)Nc1ccc(N2CCOCC2)c(Cl)c1	–	–	–	-3.3	–	–
Cc1ccc(Sc2ccc(/C=N/O)cc2[N+](=O)[O-])cc1	–	–	–	–	1.1	–
Cc1ccc(-n2cc(-c3ccccc3)c3c(NN4CCOCC4)ncnc32)cc1	–	–	·	·	·	·
O=C(Oc1ccccc1)c1cccc2cccnc12	1.7	3.3	–	–	0.8	36
Cc1ccc(NC(=O)CN2CCCN(S(=O)(=O)c3ccc(Br)s3)CC2)cc1	–	–	–	–	31.4	–
CC(C)Oc1cccc(-c2cc(C(=O)N3CCN(c4ncccn4)CC3)c3ccccc3n2)c1	–	–	–	–	15.1	–
O=C(CSc1nc2cc(Cl)ccc2c(=O)n1Cc1ccco1)Nc1ccc(S(=O)(=O)N2CCOCC2)cc1	–	–	·	·	·	·
O=C1CN(C(=O)c2cc(Br)c(Br)s2)c2ccccc2N1	–	–	–	–	16	–
O=C1N/C(=C\c2ccc(O)cc2)C(=O)c2ccccc21	–	5.8	·	–	·	·
CC(C)Cn1c(N)c(C(=O)NCCN2CCOCC2)c2nc3ccccc3nc21	–	–	–	–	–	–
CCOC(=O)c1csc(Nc2nc3ccc(F)cc3s2)n1	–	4.7	·	–	·	·
SMILES	PTEN del growth	HCT116 bCat-KO	HUVEC inhibit	PTK2B oligo ant	H69AR inhibit	Fibroblast inh
Cn1c(C(=O)Nc2ccc3c(c2)OCO3)cc2c(=O)n(C)c3ccccc3c21	–	–	–	·	30.6	–
Cc1ccc(-c2cc(C(F)F)nc(NCc3cccs3)n2)cc1	–	–	·	·	·	·
OC[C@H]1O[C@@H](n2cnc3c(NC4CCCC4)ncnc32)[C@H](O)[C@@H]1O	–	–	–	·	–	–
CCOc1cc(C#N)c(NC(=O)CSc2nnnn2-c2ccc(OC)cc2)cc1OCC	–	–	–	–	36.5	–
COc1ccc(-c2nn(-c3ccccc3)cc2C(=O)Nc2nccs2)cc1	–	–	–	–	22.6	–
COc1cccc(-c2nn(-c3ccccc3)cc2C(=O)n2nnc3ccccc32)c1	–	–	–	–	18.8	–
Cc1ccc(S(=O)(=O)N(C)Cc2ccc(C(=O)N/N=C/c3ccc(OC(F)F)cc3)cc2)cc1	–	–	·	–	·	·
CCc1c(O)cc(=O)n(-c2ccccc2)c1-c1ccccc1	–	–	·	·	·	·
CCOc1ccc(-c2[nH]ncc2Oc2cccc(OC)c2)c(O)c1	–	–	–	–	18.0	–
O=C(CN1CCCC1)Nc1ccc(-c2nc3cc(NC(=O)CN4CCCC4)ccc3o2)cc1	3.7	2.4	–	–	–	23
Cn1c(=O)nc2n(Cc3ccccc3)c3cccc(Cl)c3cc-2c1=O	–	–	·	–	·	·
Cc1noc(/C=C/c2ccco2)c1S(=O)(=O)N1CCC(C(=O)NC(C)c2ccccc2)CC1 (configuration not stated)	–	–	–	·	13	–
CN1CC(c2ccc(Cl)c(Cl)c2)[C@@]2(COc3ccccc3C2=O)[C@@]12C(=O)Nc1ccccc12 (some centres not stated)	2.9	4.7	·	-3.4	·	·
CCCOc1ccccc1C1CC(=O)Nc2cc3c(cc21)OCCO3 (configuration not stated)	–	–	·	–	·	·
Cc1ccc(NC(=S)c2nc3ccccc3[nH]2)c(C)c1	–	–	·	·	·	·
C/C=C/C(=O)OCC(=O)Nc1nc2ccc(C)cc2s1	–	–	–	–	29	–
COc1cc(/C=N/NC(=O)c2cccnc2)ccc1OCC(=O)N1CCOCC1	–	–	·	·	·	·
CCc1ccccc1N1CCN(S(=O)(=O)c2ccc(F)c(C)c2)CC1	–	–	–	-3.34	–	–
COc1cc(-c2nnc(-c3ccc(N4CCOCC4)cc3)o2)cc(OC)c1OC	–	–	–	–	17	–
Cc1cccc(S(=O)(=O)c2c(N)n(/N=C/c3ccco3)c3nc4ccccc4nc23)c1	–	–	–	–	–	–
O=C(Cc1cccs1)N1CCCC(c2nc3c(nnn3Cc3ccccc3Cl)c(=O)[nH]2)C1 (configuration not stated)	–	–	–	–	–	–
Cc1cccc(/C=C(\c2nc3ccccc3[nH]2)S(=O)(=O)c2ccccc2)c1	0.9	1.9	·	·	·	·
COc1c2occc2c(OC)c2c(=O)cc(C(F)(F)C(F)(F)F)oc12	–	–	–	-3.21	–	–
CCCCN(C)C/C(O)=C(\C#N)c1nc(-c2ccccc2)cs1	–	–	–	–	39	–
COc1ccc(N(CC(=O)NCc2cccnc2)S(=O)(=O)c2c(C)nn(C)c2C)cc1	–	–	–	·	–	–
c1ccc(-c2ncnc3cc4n(c23)CCC4)cc1	–	–	–	–	–	–
O=C1C2C3CCC(C3NCc3ccccc3)C2C(=O)N1Cc1ccccc1 (configuration not stated)	–	–	·	–	·	·
Cc1cccc(N2CCN(C(=O)Cn3sc4nc(C)cc(C)c4c3=O)CC2C)c1 (configuration not stated)	1.4	1.6	–	·	0.0	22.5
O=C(CSc1nc2ccccc2c(=O)n1Cc1ccc(F)cc1)NCc1cccs1	–	–	·	·	·	·
